Here are results for 10 compounds from ChEMBL document CHEMBL6182827 (RSC Med Chem, 2025).

Series [1] deals with Delta-type opioid receptor (Rattus norvegicus, UniProt P33533). Description: Displacement of [3H]-Deltorphin from DOR in male Sprague-Dawley rat brain membrane assessed as inhibition constant incubated for 45 mins by liquid scintillation counter analysis. The format is cell membranes. On the technique in general: Loss of bound radioactivity is the signal in a displacement assay; it reports binding, not function.
Sequence of Delta-type opioid receptor (P33533 whole entry): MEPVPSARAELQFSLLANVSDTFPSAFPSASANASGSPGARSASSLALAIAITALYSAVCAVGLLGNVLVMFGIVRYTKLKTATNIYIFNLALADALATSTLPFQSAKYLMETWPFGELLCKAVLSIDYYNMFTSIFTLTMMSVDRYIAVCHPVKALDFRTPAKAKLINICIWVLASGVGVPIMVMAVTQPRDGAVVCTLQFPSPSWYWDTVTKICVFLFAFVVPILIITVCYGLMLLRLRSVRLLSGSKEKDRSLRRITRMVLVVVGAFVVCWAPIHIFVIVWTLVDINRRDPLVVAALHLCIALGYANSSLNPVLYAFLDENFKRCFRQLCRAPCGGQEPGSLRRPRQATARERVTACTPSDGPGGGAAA

The target of series [2] is T1, Sigma intracellular receptor 2 (Rattus norvegicus, UniProt Q5U3Y7).
T1 sequence (Q5U3Y7 whole entry): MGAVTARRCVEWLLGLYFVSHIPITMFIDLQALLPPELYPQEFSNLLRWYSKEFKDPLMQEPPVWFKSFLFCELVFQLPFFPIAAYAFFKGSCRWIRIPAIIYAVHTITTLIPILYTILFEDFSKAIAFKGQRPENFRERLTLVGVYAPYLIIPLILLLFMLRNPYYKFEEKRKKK
Briefly: Displacement of [3H]-DTG from sigma 2 receptor in male Sprague-Dawley rat liver membrane assessed as inhibition constant in presence of pentazocine by liquid scintillation counter analysis. In kind it is cell membranes.

The target of series [3] is Sigma non-opioid intracellular receptor 1 (Rattus norvegicus, UniProt Q9R0C9). Briefly: Displacement of [3H]-pentazocine from sigma 1 receptor in male Sprague-Dawley rat liver membrane assessed as inhibition constant by liquid scintillation counter analysis. In kind it is cell membranes.
Sequence of Sigma non-opioid intracellular receptor 1 (Q9R0C9 whole entry): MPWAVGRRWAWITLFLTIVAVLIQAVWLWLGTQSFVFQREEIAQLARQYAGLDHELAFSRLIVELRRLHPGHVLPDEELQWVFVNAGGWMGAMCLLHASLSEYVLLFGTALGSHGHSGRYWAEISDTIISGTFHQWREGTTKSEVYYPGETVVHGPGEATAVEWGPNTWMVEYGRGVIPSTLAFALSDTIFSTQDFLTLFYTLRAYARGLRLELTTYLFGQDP
The target of series [4] is Kappa-type opioid receptor (Cavia porcellus, UniProt P41144). Description: Displacement of [3H]-U69593 from KOR in male Dunkin-Hartley guinea pig brain membrane assessed as inhibition constant incubated for 30 mins by liquid scintillation counter analysis. The format is cell membranes.
Sequence of Kappa-type opioid receptor (P41144 whole entry): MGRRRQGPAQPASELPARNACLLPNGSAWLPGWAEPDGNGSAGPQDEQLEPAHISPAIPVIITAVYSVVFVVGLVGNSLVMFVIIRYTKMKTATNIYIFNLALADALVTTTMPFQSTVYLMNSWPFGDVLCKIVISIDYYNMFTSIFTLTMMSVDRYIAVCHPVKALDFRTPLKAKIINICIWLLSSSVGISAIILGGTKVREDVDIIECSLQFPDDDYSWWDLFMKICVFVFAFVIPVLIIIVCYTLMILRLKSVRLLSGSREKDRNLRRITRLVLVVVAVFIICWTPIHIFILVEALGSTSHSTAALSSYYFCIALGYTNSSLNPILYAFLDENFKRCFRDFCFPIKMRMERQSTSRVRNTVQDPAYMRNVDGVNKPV
For a further series, the target named is Mu-type opioid receptor (Rattus norvegicus, UniProt P33535). Briefly: Displacement of [3H]-DAMGO from MOR in male Sprague-Dawley rat brain membrane assessed as inhibition constant incubated for 45 mins by liquid scintillation counter analysis. In kind it is cell membranes.
Sequence of Mu-type opioid receptor (P33535 whole entry): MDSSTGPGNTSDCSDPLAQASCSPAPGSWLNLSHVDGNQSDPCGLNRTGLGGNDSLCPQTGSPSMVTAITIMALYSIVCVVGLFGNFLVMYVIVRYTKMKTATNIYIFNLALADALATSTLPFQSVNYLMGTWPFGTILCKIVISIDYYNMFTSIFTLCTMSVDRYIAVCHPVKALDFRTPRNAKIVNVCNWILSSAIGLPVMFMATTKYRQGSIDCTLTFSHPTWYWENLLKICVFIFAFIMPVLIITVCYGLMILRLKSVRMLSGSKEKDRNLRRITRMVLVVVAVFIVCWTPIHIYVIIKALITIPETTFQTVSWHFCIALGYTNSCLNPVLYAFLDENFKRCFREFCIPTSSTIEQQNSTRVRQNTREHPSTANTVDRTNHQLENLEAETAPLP
Series [5] in a line: Stability of the compound in C57 mouse plasma at 200 uM measured at >= 20 mins by RP-HPLC analysis. The format is ADME, cell-free. The procedure, abridged:
(§1)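 A 10 mM DMSO stock was added to C57 mouse plasma prewarmed to 37 °C (final 200 μM) and held at 37 ± 0.5 °C. Samples taken at 0, 1, 5, 20 and 60 min were deproteinized 1:1 with acetonitrile containing 0.1% HCOOH (100 μM), centrifuged, filtered, and analysed by C18 RP-HPLC-DAD. Duplicates; t1/2 from a one-phase exponential decay fit with the plateau fixed at 0.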

For series [6], the system named is Mus musculus. Description: Antinociceptive activity in formalin-induced male CD1 mouse model assessed as effect on nociceptive behavior by measuring rapid pain response (phase I) at 3 to 7 mg/kg, ip pre-administered with compound for 20 mins followed by formalin induction and measured for 1 hrs. In kind it is functional, organism-based. The settings on record: dose 3-7 mg/kg, time 80.0 min. The procedure, abridged:
(§2)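 Male CD1 mice, 8–12 weeks, randomized and acclimated 20 min. Drug in saline with 0.5% v/v DMSO given i.p. 20 min before formalin (5%, 10 μL) into the right hind-paw plantar surface. Licking, flicking or shaking of the injected paw recorded every 5 min for 1 h by a blinded observer.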

Series [7] can be described thus: Stability of the compound in C57 mouse plasma assessed as retention time at 200 uM measured up to 60 mins by RP-HPLC analysis. In kind it is ADME, cell-free. The settings on record: 1 h. The procedure, abridged: as §1
Series [8] is described as follows: Stability of the compound in C57 mouse plasma at 200 uM measured up to 5 mins by RP-HPLC analysis. In kind it is ADME, cell-free. The procedure, abridged:
as §1

The nature of series [9]: Chemical stability of the compound in aqueous phosphate buffer at pH 7.4 assessed as half life at 200 uM by RP-HPLC analysis. In kind it is physicochemical. The settings on record: pH 7.4, 200 µM. The procedure, abridged: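 A 10 mM DMSO stock was added to pH 7.4 phosphate buffer prewarmed to 37 °C (final 200 μM) and held at 37 ± 0.5 °C for up to 300 min. Aliquots were mixed 1:1 with acetonitrile (100 μM), filtered and run on C18 RP-HPLC with DAD at 285 nm against a 10–250 μM calibration curve. Duplicates; t1/2 from a one-phase exponential decay fit.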

The subject of series [10] is Mus musculus. Briefly: Antinociceptive activity in formalin-induced male CD1 mouse model assessed as effect on nociceptive behavior by measuring behavioral pain (phase II) at 3 mg/kg, ip pre-administered with compound for 20 mins followed by formalin induction and measured for 1 hrs. The format is functional, organism-based. The settings on record: time 80.0 min. The procedure, abridged: as §2

Series [11] has as its system Mus musculus. Description: Antinociceptive activity in formalin-induced male CD1 mouse assessed as reduction in nociceptive behavior by measuring decrease in lifting/licking time at behavioral pain phase (II) at 5 to 7 mg/kg, ip pre-administered with compound for 20 mins followed by formalin induction and measured for 1 hrs. The settings on record: dose 5-7 mg/kg, time 80.0 min. In kind it is functional, organism-based. The procedure, abridged:
as §2

In series [12] the test system is Mus musculus. Briefly: Antinociceptive activity in formalin-induced male CD1 mouse assessed as reduction in nociceptive behavior by measuring decrease in flinches at behavioral pain phase (II) at 5 to 7 mg/kg, ip pre-administered with compound for 20 mins followed by formalin induction and measured for 1 hrs. The format is functional, organism-based. The settings on record: dose 5-7 mg/kg, time 80.0 min. The procedure, abridged:
as §2

Series [13] can be described thus: Stability of the compound in C57 mouse plasma assessed as half life at 200 uM measured up to 60 mins by RP-HPLC analysis. In kind it is ADME, cell-free. The settings on record: 1 h. The procedure, abridged:
as §1

A word on the Ki: it is the dissociation constant of the complex between target and ligand, obtained from inhibition or displacement.

Activity calls are given as the source filed them. The calls are words filed in the database; no cut-off is given here. Bounds are passed on as bounds.

In the case of `COC(=O)CCN1CC[C@]2(C)c3cc(O)ccc3C[C@H]1[C@H]2C`, the Ki in series [1] was greater than 5 µM; in series [2] it was greater than 10 µM; in series [3] it was greater than 10 µM; in series [4], greater than 5 µM; at Mu-type opioid receptor, greater than 5 µM.
For the compound `COC(=O)CCCN1CC[C@]2(C)c3cc(O)ccc3C[C@H]1[C@H]2C`, the Ki in series [1] is greater than 5 µM; in [2], greater than 10 µM; in series [3], 0.159 µM; in [4], greater than 5 µM; at Mu-type opioid receptor, greater than 5 µM.
As for `C[C@@H]1[C@@H]2Cc3ccc(O)cc3[C@@]1(C)CCN2CCC(=O)O`, the inhibition constant (Ki) is greater than 5 µM in series [1]; greater than 10 µM in series [2]; greater than 10 µM in series [3]; greater than 5 µM in [4]; greater than 5 µM on Mu-type opioid receptor.
`C[C@@H]1[C@@H]2Cc3ccc(O)cc3[C@@]1(C)CCN2CCCC(=O)O`: the Ki in series [1] was greater than 5 µM; in series [2], greater than 10 µM; in [3], greater than 10 µM; in series [4] it was greater than 5 µM; at Mu-type opioid receptor, greater than 5 µM.
On to `CCOC(=O)C(CCN1CC[C@]2(C)c3cc(O)ccc3C[C@H]1[C@H]2C)c1ccccc1` (mixture of isomers), for which the Stability result in series [5] is reported as “Unstable”; in series [8], “Stable”. Further, the Activity entry in the series with Mus musculus [6] and in the series with Mus musculus [10] was “Not active; Compound Did Not Significantly Modify Licking And Flicking/Shanking Time Of Injected Paw” throughout. The Ki was greater than 5 µM in [1]; greater than 1 µM in series [2]; 0.0275 µM in series [3]; greater than 5 µM in series [4]; greater than 5 µM on Mu-type opioid receptor. In addition, the Retention_time in [7] is reported as 10.52 min. Further, the t1/2 in series [9] came out at 5 h; in series [13], 0.5178 h. For the same compound, the outcome in the series with Mus musculus [11] and with Mus musculus [12] was Active.
Regarding `C[C@@H]1[C@@H]2Cc3ccc(O)cc3[C@@]1(C)CCN2CCC(C(=O)O)c1ccccc1` (mixture of isomers), the Ki in series [1] is greater than 5 µM; in series [2], greater than 10 µM; in series [3] it was greater than 10 µM; in series [4] it was greater than 5 µM; at Mu-type opioid receptor, greater than 5 µM.
Take `C[C@@H]1[C@@H]2Cc3ccc(O)cc3[C@@]1(C)CCN2CC(C(=O)O)c1ccccc1` (mixture of isomers): the Ki in series [1] is greater than 5 µM; in [2] it was greater than 10 µM; in series [3], 0.664 µM; in series [4] it was greater than 5 µM; at Mu-type opioid receptor, greater than 5 µM.
Regarding `CCOC(=O)C(CCCN1CC[C@]2(C)c3cc(O)ccc3C[C@H]1[C@H]2C)c1ccccc1` (mixture of isomers), the inhibition constant (Ki) in [1] is greater than 5 µM; in [2], greater than 10 µM; in series [3] it was 0.594 µM; in series [4] it was greater than 5 µM; on Mu-type opioid receptor it was greater than 5 µM.
On to `C[C@@H]1[C@@H]2Cc3ccc(O)cc3[C@@]1(C)CCN2CCCC(C(=O)O)c1ccccc1` (mixture of isomers), for which the Ki is greater than 5 µM in series [1]; greater than 10 µM in series [2]; greater than 10 µM in series [3]; greater than 5 µM in series [4]; greater than 5 µM at Mu-type opioid receptor.
Consider `CCOC(=O)C(CN1CC[C@]2(C)c3cc(O)ccc3C[C@H]1[C@H]2C)c1ccccc1` (mixture of isomers), for which the Ki in series [1] was greater than 5 µM; in [2] it was greater than 10 µM; in [3], greater than 10 µM; in [4], greater than 5 µM; on Mu-type opioid receptor, greater than 5 µM.
